Results from different studies.
Protocols differ between the studies behind these lines.
CYP2C19: Cytochrome P450 2C19 (CYP2C19, Homo sapiens, UniProt P33261)
UGT1A4: UDP-glucuronosyltransferase 1A4 (UGT1A4, Homo sapiens, UniProt P22310)

Compound	tested on	test	test system	setting	quantity	result
C[C@@H]1C[C@H](c2ccc(Br)cc2)c2c(cc3ccccn23)C(=O)O1 (racemic)	HFF-1	cell growth or viability, resazurin		72 h	CC50	0.92 µM
COC(=O)C1CCN(C(=O)c2ccc(NCc3cnc4nc(N)nc(N)c4n3)cn2)CC1	CYP2C19	enzyme activity, inhibitor, luciferase		10 µM	inhibition	-1.34%
CN(CCC(=O)O)C(=O)c1ccc2c(c1)CC[C@@H]1[C@@H]2CC[C@]2(C)C(c3cncc(F)c3)=CC[C@@H]12	UGT1A4	enzyme activity, inhibitor			IC50	> 30 µM
N=C(N)NCc1ccc(NC(=O)c2ccc(C(=O)Nc3ccc(C4=CCN(C(=N)N)CC4)cc3)nc2)cc1	NIH3T3	cell growth or viability, MTS		24 h	CC50	> 117 µM
C=CC(=O)N1CC2CC(n3nc(-c4ccc(C(=O)Nc5ccccn5)cc4)c4c(N)ncnc43)CC2C1 (stereo not drawn)			male Wistar rat, plasma	oral, 10 mg/kg	Tmax	2 h
N=C(N)NCc1ccc(NC(=O)c2ccc(C(=O)Nc3cnc(C4=CCN(C(=N)N)CC4)cn3)cc2)cc1	NIH3T3	cell growth or viability, MTS		24 h	CC50	> 585 µM
COc1cc2c3c(n(CCCN4CCOCC4)c(=O)c2cc1OC)-c1cc2c(cc1C3=O)OCO2			male beagle dog, plasma	intravenous, 10 mg/m², infusion	Cmax	106 ng/mL
C[C@@H](Cn1ccc(-c2ccc(C#N)c(Cl)c2)n1)NC(=O)c1cc([C@@H](C)O)[nH]n1	UGT1A4	enzyme activity, inhibitor	human, liver microsomes		IC50	> 100 µM
COC(=O)C1CCN(C(=O)c2ccc(N(CCO)Cc3cnc4nc(N)nc(N)c4n3)cc2)CC1	CYP2C19	enzyme activity, inhibitor, luciferase		10 µM	inhibition	-24.5%
N=C(N)N1CC=C(c2ccc(NC(=O)c3ccc(C4=CCN(C(=N)N)CC4)cc3)cc2)CC1	NIH3T3	cell growth or viability, MTS		24 h	CC50	41 µM
NC(=O)C1CCCN1C(=O)Cc1ccc(N(CCCO)Cc2cnc3nc(N)nc(N)c3n2)cc1 (stereo not drawn)	CYP2C19	enzyme activity, inhibitor, luciferase		10 µM	inhibition	-4.55%
[11CH3]Oc1cccc(CCc2cc(O)c(=O)[nH]n2)c1	ATP-dependent translocase ABCB1 (Abcb1a, Mus musculus, UniProt P21447)		mouse, brain	30 min	tracer uptake	0.23 %ID/g
